Reference: PMC8923172 (Antimicrobial Agents and Chemotherapy, 2022)
Marks after values point to notes of the source that are not given here. Residues, ends and D or L forms follow the SMILES beside them.

Key:
[1] = Serum biochemistry of cynomolgus monkeys at the end of treatment; type: in vivo; details: median (IQR)
Method in brief: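 GLP 10-day study in male and female cynomolgus monkeys (n = 3-5/sex/group) dosed once daily with 0 (placebo), 5, 10 or 15 mg/kg test compound by i.v. infusion over 60 ± 5 min. Hematology, serum chemistry and coagulation were taken at end of treatment and reported as median (IQR). Dose groups were compared by Kruskal-Wallis with Dunn's multiple comparison test.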

[2] = Single-dose i.v. pharmacokinetics in mice; type: in vivo, CD-1 mice; details: 5 mg/kg single i.v. bolus, n=4/time point
Method in brief: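 Male and female CD-1 mice received a single 5 mg/kg i.v. bolus into the lateral tail vein, with 2/sex per time point. EDTA blood was taken by terminal cardiac puncture at 0.25, 1, 2, 4, 8 and 24 h; plasma was stored at −80°C. Sparse-sampling NCA used nominal times, linear-up/log-down AUC, and excluded values below LLOQ.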

[3] = Toxicity studies in cynomolgus monkeys: mortality, MTD, NOAEL; type: in vivo
Method in brief: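 Cynomolgus monkeys were studied in two designs. Non-GLP range-finding: single ascending i.v. doses (0.3-10 mg/kg), then 15 mg/kg daily for 7 days, 1/sex; MTD was based on mortality, clinical observations and body weight. GLP: 0, 5, 10 or 15 mg/kg/day for 10 days by 60-min infusion, with a recovery group. NOAEL drew on clinical signs, clinical pathology and histopathology.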

SMILES: CC[C@H](C)[C@@H]1NC(=O)[C@@H]2CSSC[C@H](NC(=O)[C@H](CCCNC(=N)N)NC(=O)[C@@H]3CSSC[C@H](NC1=O)C(=O)N[C@@H]([C@@H](C)O)C(=O)N[C@@H](CCCNC(=N)N)C(=O)NCC(=O)N[C@@H](Cc1ccccc1)C(=O)N3)C(=O)N[C@@H](CC(C)C)C(=O)N[C@H]1CSSC[C@H](NC(=O)[C@H](C(C)C)NC(=O)CNC(=O)[C@H](CCCNC(=N)N)NC(=O)[C@H](CCCNC(=N)N)NC1=O)C(=O)N[C@@H](CCCNC(=N)N)C(=O)N2 [RTD-1, Rhesus theta (θ) defensin-1] (HELM PEPTIDE1{G.F.C.R.C.L.C.R.R.G.V.C.R.C.I.C.T.R}$PEPTIDE1,PEPTIDE1,3:R3-16:R3|PEPTIDE1,PEPTIDE1,5:R3-14:R3|PEPTIDE1,PEPTIDE1,7:R3-12:R3|PEPTIDE1,PEPTIDE1,1:R1-18:R2$$$V2.0)
- T-Bil ([1]; female, 15 mg/kg/day): 0.2 (0.2) mg/dL
- TP ([1]; female, 15 mg/kg/day): 7.1 (0.8) g/dL
- Triglycerides ([1]; female, 15 mg/kg/day): 56.0 (11.0) mg/dL
- Urea N ([1]; female, 15 mg/kg/day): 18.0 (1.0) mg/dL
- A/G ([1]; male, 5 mg/kg/day): 1.8 (0.1)
- ALP ([1]; male, 5 mg/kg/day): 802.0 (253.0) U/L
- ALT ([1]; male, 5 mg/kg/day): 172.0 (125.0) U/L
- AST ([1]; male, 5 mg/kg/day): 122.0 (190.0) U/L
- Albumin ([1]; male, 5 mg/kg/day): 4.8 (0.2) g/dL
- CK ([1]; male, 5 mg/kg/day): 888.0 (13,478.0) U/L
- Calcium ([1]; male, 5 mg/kg/day): 9.8 (0.5) mg/dL
- Chloride ([1]; male, 5 mg/kg/day): 110.0 (2.0) mmol/L
- Cholesterol ([1]; male, 5 mg/kg/day): 110.0 (15.5) mg/dL
- Creatinine ([1]; male, 5 mg/kg/day): 0.8 (0.2) mg/dL
- GGT ([1]; male, 5 mg/kg/day): 137.0 (31.5) U/L
- Globulin ([1]; male, 5 mg/kg/day): 2.7 (0.1) g/dL
- Glucose ([1]; male, 5 mg/kg/day): 111.0 (26.5) mg/dL
- Phos ([1]; male, 5 mg/kg/day): 5.5 (1.7) mg/dL
- Potassium ([1]; male, 5 mg/kg/day): 6.0 (1.4) mmol/L
- Sodium ([1]; male, 5 mg/kg/day): 147.0 (4.0) mmol/L
- T-Bil ([1]; male, 5 mg/kg/day): 0.3 (0.1) mg/dL
- TP ([1]; male, 5 mg/kg/day): 7.5 (0.2) g/dL
- Triglycerides ([1]; male, 5 mg/kg/day): 46.0 (18.5) mg/dL
- Urea N ([1]; male, 5 mg/kg/day): 15.0 (3.5) mg/dL
- A/G ([1]; male, 10 mg/kg/day): 1.7 (0.2)
- ALP ([1]; male, 10 mg/kg/day): 753.0 (3.5) U/L
- ALT ([1]; male, 10 mg/kg/day): 105.0 (26.5) U/L
- AST ([1]; male, 10 mg/kg/day): 105.0 (43.5) U/L
- Albumin ([1]; male, 10 mg/kg/day): 4.7 (0.2) g/dL
- CK ([1]; male, 10 mg/kg/day): 515.0 (2,756.5) U/L
- Calcium ([1]; male, 10 mg/kg/day): 10.5 (0.4) mg/dL
- Chloride ([1]; male, 10 mg/kg/day): 110.0 (1.5) mmol/L
- Cholesterol ([1]; male, 10 mg/kg/day): 99.0 (16.5) mg/dL
- Creatinine ([1]; male, 10 mg/kg/day): 0.6 (0.1) mg/dL
- GGT ([1]; male, 10 mg/kg/day): 119.0 (32.5) U/L
- Globulin ([1]; male, 10 mg/kg/day): 2.9 (0.4) g/dL
- Glucose ([1]; male, 10 mg/kg/day): 71.0 (23.0) mg/dL
- Phos ([1]; male, 10 mg/kg/day): 5.4 (0.8) mg/dL
- Potassium ([1]; male, 10 mg/kg/day): 5.9 (0.9) mmol/L
- Sodium ([1]; male, 10 mg/kg/day): 150.0 (3.0) mmol/L
- T-Bil ([1]; male, 10 mg/kg/day): 0.3 (0.0) mg/dL
- TP ([1]; male, 10 mg/kg/day): 7.5 (0.5) g/dL
- Triglycerides ([1]; male, 10 mg/kg/day): 32.0 (6.0) mg/dL
- Urea N ([1]; male, 10 mg/kg/day): 20.0 (3.5) mg/dL
- A/G ([1]; male, 15 mg/kg/day): 1.6 (0.2)
- ALP ([1]; male, 15 mg/kg/day): 957.0 (638.0) U/L
- ALT ([1]; male, 15 mg/kg/day): 88.0 (17.0) U/L
- AST ([1]; male, 15 mg/kg/day): 103.0 (40.0) U/L
- Albumin ([1]; male, 15 mg/kg/day): 4.4 (0.2) g/dL
- CK ([1]; male, 15 mg/kg/day): 518.0 (1,392.0) U/L
- Calcium ([1]; male, 15 mg/kg/day): 10.1 (0.3) mg/dL
- Chloride ([1]; male, 15 mg/kg/day): 112.0 (1.0) mmol/L
- Cholesterol ([1]; male, 15 mg/kg/day): 105.0 (50.0) mg/dL
- Creatinine ([1]; male, 15 mg/kg/day): 0.6 (0.1) mg/dL
- GGT ([1]; male, 15 mg/kg/day): 101.0 (6.0) U/L
- Globulin ([1]; male, 15 mg/kg/day): 2.9 (0.5) g/dL
- Glucose ([1]; male, 15 mg/kg/day): 67.0 (5.0) mg/dL
- Phos ([1]; male, 15 mg/kg/day): 5.2 (0.6) mg/dL
- Potassium ([1]; male, 15 mg/kg/day): 5.8 (0.6) mmol/L
- Sodium ([1]; male, 15 mg/kg/day): 149.0 (2.0) mmol/L
- T-Bil ([1]; male, 15 mg/kg/day): 0.2 (0.2) mg/dL
- TP ([1]; male, 15 mg/kg/day): 7.5 (0.8) g/dL
- Triglycerides ([1]; male, 15 mg/kg/day): 78.0 (52.0) mg/dL
- Urea N ([1]; male, 15 mg/kg/day): 15.0 (2.0) mg/dL
- AUC0-∞ ([2]; pooled NCA): 12,497 ng · h/mL
- AUCτ ([2]; pooled NCA): 12,282 ng · h/mL
- CL ([2]; pooled NCA): 6.67 mL/min/kg
- MRT ([2]; pooled NCA): 2.62 h
- λz ([2]; pooled NCA): 0.114 h⁻¹
- Cmax ([2]; pooled, estimate (SE)): 8,919 (1,088)^b ng/mL
- mortality ([3]; GLP 10-day repeat-dose TK study, any dose level (5-15 mg/kg/day)): no mortality or unscheduled euthanasia
- NOAEL ([3]; GLP 10-day repeat-dose i.v.): 15 mg/kg/day
